# ChEMBL document CHEMBL1157464, “1-[(3-Aryloxy-3-aryl)propyl]-1H-imidazoles, new imidazoles with potent activity against Candida albicans and dermatophytes. Synthesis, structure-activity relationship, and molecular modeling studies” (J Med Chem, 2008)
# Key:
# [1] = test system: Candida parapsilosis; assay: Antifungal activity against Candida parapsilosis ATCC 22019 at 35 degC after 48 hrs by broth microdilution test; format: functional
# Summary of the method: (§1)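 Broth microdilution per NCCLS M27-A2. Stocks in 100% DMSO, diluted in RPMI 1640 with 0.165 M MOPS at pH 7.0; final range 0.25–128 µg/mL. Inoculum 1000–5000 cells/mL from SDA subcultures. […] C. parapsilosis ATCC22019 served as QC strain.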
# [2] = test system: Candida albicans; assay: Antifungal activity against Candida albicans ATCC 10261 at 35 degC after 48 hrs by broth microdilution test; format: functional; summary of the method: as §1
# [3] = test system: Candida albicans; assay: Antifungal activity against Candida albicans ATCC 10261 at 35 degC after 48 to 96 hrs by broth microdilution test; format: functional
# Summary of the method: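 Minimal fungicidal concentration for Candida. […] MFC is the lowest concentration allowing fewer than two colonies (99% killing).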
# [4] = test system: Arthrodermataceae; assay: Antifungal activity against dermatophytes at 28 degC after 48 to 96 hrs by broth microdilution test
# [5] = test system: Arthrodermataceae; assay: Antifungal activity against dermatophytes at 28 degC after 5 days by broth microdilution test; conditions: for MFC: Arthrodermataceae
# [6] = test system: Arthrodermataceae; assay: Antifungal activity against dermatophytes at 28 degC after 7 days by broth microdilution test; format: functional; conditions: 168 h
# Summary of the method: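 Ten clinical isolates (two M. canis, five M. gypseum, three T. mentagrophytes) tested by NCCLS M38-A broth microdilution in MOPS-buffered RPMI 1640, pH 7.0, over 0.25–128 µg/mL. Conidial/hyphal suspension from PDA slants (28 °C, 7 days) adjusted to 65–70% transmittance at OD530, then diluted 1:50.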
# [7] = Lodderomyces parapsilosis, ATCC 22019, 48 h, read-out: MFC
# [8] = Lodderomyces parapsilosis, ATCC 22019, 48 h, read-out: MIC
# [9] = Candida albicans, ATCC 10261, 48 h, read-out: MIC
# [10] = Candida albicans, ATCC 10261, 48 h, read-out: MIC50
# [11] = Candida albicans, ATCC 10261, 48 h, read-out: MIC90
# [12] = Candida albicans, ATCC 10261, read-out: MFC
SMILES,"MFC [1, 7] [µg/mL]","MIC [1, 8] [µg/mL]","MIC [2, 9] [µg/mL]","MIC50 [2, 10] [µg/mL]","MIC90 [2, 11] [µg/mL]",MFC50 [3] [µg/mL],MFC90 [3] [µg/mL],"MFC [3, 12] [µg/mL]",MFC50 [4] [µg/mL],MFC90 [5] [µg/mL],MFC [5] [µg/mL],MIC [6] [µg/mL],MIC50 [6] [µg/mL],MIC90 [6] [µg/mL],MFC [1] [µg/mL],MIC [1] [µg/mL],MIC [2] [µg/mL],MIC50 [2] [µg/mL],MIC90 [2] [µg/mL],MFC [3] [µg/mL]
OC(CCn1ccnc1)(c1ccccc1)c1ccccc1,64,32,114,128,128,128,128,128,,,,,,,,,,,,
O=[N+]([O-])O.c1ccc(C(OCCn2ccnc2)c2ccccc2)cc1,64,32,78.1,64,128,128,>256,230,,,,,,,,,,,,
Fc1ccc(C(CCn2ccnc2)Oc2ccccc2)cc1 (stereo not given),32,8,32.1,32,64,64,64,57.6,32,32,28.5,16.1,16,16,,,,,,
Cc1ccc(OC(CCCCn2ccnc2)c2ccc(Cl)cc2)cc1 (stereo not given),8,8,32,32,32,32,32,32,,,,,,,,,,,,
Fc1ccc(C(CCn2ccnc2)Oc2c(Cl)cccc2Cl)cc1 (stereo not given),32,4,36.1,8,64,32,128,78.9,16,16,15,6.4,8,8,,,,,,
Cc1ccc(C(CCn2ccnc2)Oc2c(Cl)cccc2Cl)cc1 (stereo not given),16,1,42,8,128,32,128,62.9,,,,,,,,,,,,
Clc1ccc(OC(CCn2ccnc2)c2ccccc2)c(Cl)c1 (stereo in doubt; (+)-14a),,,,,,,8,,,,,,,,4,0.5,3.2,4,4,7.4
Clc1cc(Cl)cc(OC(CCn2ccnc2)c2ccccc2)c1 (stereo not given),4,0.5,13.8,16,16,32,64,29.8,16,16,15,7.2,8,8,,,,,,
Cc1ccc(C(CCn2cncn2)Oc2ccc(Cl)cc2Cl)cc1 (stereo not given),64,32,> 128,> 128,> 128,>128,>128,> 128,32,>128,122,17.6,16,32,,,,,,
Cc1ccc(C(CCn2ccnc2)Oc2ccc(C(C)C)cc2)cc1 (stereo not given),16,2,16.6,16,32,32,64,32,,,,,,,,,,,,
Cc1ccc(C(CCn2ccnc2)Oc2ccccc2)cc1 (stereo not given),32,4,20.3,16,32,32,64,38.4,,,,,,,,,,,,
"Cc1ccc(OC(CCn2ccnc2)c2ccccc2)cc1 (single isomer, unassigned; (-))",,,,,,64,64,,,,,,,,,2,28.3,16,64,51.4
Clc1ccc(C(CCn2cncn2)Oc2ccc(Cl)cc2Cl)cc1 (stereo not given),64,32,> 128,> 128,> 128,>128,>128,> 128,32,>128,138,10.4,8,16,,,,,,
Clc1ccc(OC(CCn2ccnc2)c2ccc(Cl)cc2Cl)c(Cl)c1 (stereo not given),64,8,51,64,64,64,64,64,,,,,,,,,,,,
Clc1ccc(C(OCCn2ccnc2)c2ccccc2)c(Cl)c1.O=[N+]([O-])O (stereo not given),32,16,46.1,32,64,128,>256,158,8,8,7.5,7,8,8,,,,,,
Cc1ccc(C(CCn2ccnc2)Oc2ccc(C(C)(C)C)cc2)cc1 (stereo not given),16,8,52.1,64,64,64,64,58,16,16,14.4,11.2,8,16,,,,,,
Clc1ccc(C(OCCn2ccnc2)c2ccc(Cl)cc2Cl)cc1.O=[N+]([O-])O (stereo not given),32,16,34.4,32,64,128,256,145,,,,,,,,,,,,
CNCCC(Oc1ccc(C(F)(F)F)cc1)c1ccccc1 (stereo not given) [FLUOXETINE],,,,,,,,,64,64,64,45,32,64,,,,,,
Clc1cccc(Cl)c1OC(CCn1ccnc1)c1ccccc1 (stereo not given),32,2,46.2,64,64,64,64,64,32,32,28.8,7.6,8,8,,,,,,
Cc1ccc(C(CCn2ccnc2)Oc2ccc(C)cc2C)cc1 (stereo not given),32,8,46.5,32,64,64,64,62,,,,,,,,,,,,
"Cc1ccc(OC(CCn2ccnc2)c2ccccc2)cc1 (single isomer, unassigned; (+))",,,,,,,,,,,,,,,8,1,6.5,,8,14.9
Clc1ccc(C(OCCn2ccnc2)c2ccc(Cl)cc2Cl)c(Cl)c1,64,32,> 128,> 128,> 128,>128,>128,> 128,,,,,,,,,,,,
Clc1ccc(C(CCn2ccnc2)OCc2ccc(Cl)cc2Cl)cc1 (stereo not given),32,4,60.2,64,64,64,64,62,16,16,17.3,7,8,8,,,,,,
Cc1ccc(OC(CCn2ccnc2)c2ccc(Cl)cc2)c(C)c1 (stereo not given),32,8,13.5,16,16,32,32,28,64,64,58,32.5,32,32,,,,,,
"Clc1ccc(OC(CCn2ccnc2)c2ccccc2)c(Cl)c1 (single isomer, unassigned; (-))",,,,,,32,32,,,,,,,,8,1,11.8,,16,28.6
Cc1ccc(C(CCn2ccnc2)Oc2ccc(Cl)cc2C)cc1 (stereo not given),16,4,16,16,16,64,64,58,,,,,,,,,,,,
